Test results as given in the RNAGym collection of RNA variant scans (doi:10.1126/science.aae0568).
Variants at the floor of the assay were thinned out.

B1: tRNA (parent)
chain: GUUCCGUUGGCGUAAUGGUAACGCGUCUCCCUCCUAAGGAGAAGACUGCGGGUUCGAGUCCCGUACGGAACG

Variants of: B1
Assay: yeast fitness relative to wild type (ratio to wild type); higher = fitter; tRNA-Arg(CCU), competitive growth, 37 C, YPD
Outline: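 Gene amplicons from the start population and from each of six end populations were read by 100-nucleotide paired-end sequencing. Those end populations came from pooled Saccharomyces cerevisiae strains carrying tRNA-Arg(CCU) gene variants at the native locus, competed in YPD at 37°C for 24 hours. Fitness relative to wild type was worked out from changes in genotype frequencies. Genotypes needed ≥ 100 starting reads, and estimates < 0.5 were set to 0.5.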

Question: For C29U A40U G56C A69C, which yeast fitness is on record?
Answer: The yeast fitness was 0.519.

Question: Which yeast fitness does the source give for C4U C27G A45C G58A C62G here?
Answer: Its yeast fitness is ≤ 0.5.

Question: Which yeast fitness does the source give for A42G G44C A57C here?
Answer: Its yeast fitness is ≤ 0.5.

Question: For U3A G12C U28C G56A C60G, which yeast fitness is on record?
Answer: Its yeast fitness is ≤ 0.5.

Question: Which yeast fitness does the source give for U13C C61G G67U here?
Answer: The yeast fitness was 0.6.

Question: With A20G C29A G68A as the variant, how does the yeast fitness read?
Answer: The yeast fitness was 0.613.

Question: Which yeast fitness does the source give for G12A A36C G51A here?
Answer: Its yeast fitness is 0.603.

Question: With C11U C29U G50A C66A as the variant, how does the yeast fitness read?
Answer: The yeast fitness was ≤ 0.5.

Question: With C5G A37U C46U A69C as the variant, how does the yeast fitness read?
Answer: The yeast fitness was ≤ 0.5.

Question: With G10C G50A C61G as the variant, how does the yeast fitness read?
Answer: Its yeast fitness is 0.554.

Question: For A21C G23A C49A, which yeast fitness is on record?
Answer: The yeast fitness was ≤ 0.5.

Question: With U7A G18A C33A G38C as the variant, how does the yeast fitness read?
Answer: Its yeast fitness is ≤ 0.5.

Question: Which yeast fitness does the source give for U3C C5A C55A C60A here?
Answer: Its yeast fitness is ≤ 0.5.

Question: Which yeast fitness does the source give for G10C G23C C33G C46A C66A here?
Answer: Its yeast fitness is ≤ 0.5.

Question: Which yeast fitness does the source give for G18A A43G here?
Answer: Its yeast fitness is 0.904.

Question: For C27U U59G G68C, which yeast fitness is on record?
Answer: Its yeast fitness is 0.539.

Question: For G18A C24U G58A, which yeast fitness is on record?
Answer: The yeast fitness was ≤ 0.5.

Question: With U3C C4U A57G as the variant, how does the yeast fitness read?
Answer: The yeast fitness was 0.677.

Question: With C5U C22U C33U U53A as the variant, how does the yeast fitness read?
Answer: The yeast fitness was ≤ 0.5.

Question: For C30G A45U C60G C62U C66G, which yeast fitness is on record?
Answer: The yeast fitness was ≤ 0.5.

Question: For U2A G9A U13A U35G A70C, which yeast fitness is on record?
Answer: The yeast fitness was ≤ 0.5.

Question: For U3A C11A C33U C60U A65U, which yeast fitness is on record?
Answer: Its yeast fitness is ≤ 0.5.

Question: With C31U A42G G50A as the variant, how does the yeast fitness read?
Answer: The yeast fitness was 0.629.

Question: With U2G U8C as the variant, how does the yeast fitness read?
Answer: The yeast fitness was 0.891.

Question: For C11U U19G C22G A42G G44C C55U, which yeast fitness is on record?
Answer: Its yeast fitness is ≤ 0.5.

Question: For A45C U47A, which yeast fitness is on record?
Answer: Its yeast fitness is 0.934.

Question: For U16C C33U, which yeast fitness is on record?
Answer: Its yeast fitness is 0.686.

Question: Which yeast fitness does the source give for U26A U28C C30G A37C here?
Answer: The yeast fitness was ≤ 0.5.

Question: Which yeast fitness does the source give for G18C C30G U32C here?
Answer: Its yeast fitness is ≤ 0.5.

Question: With C33A A69G as the variant, how does the yeast fitness read?
Answer: Its yeast fitness is 0.655.

Question: Which yeast fitness does the source give for C4A G6A U53A A65U here?
Answer: The yeast fitness was ≤ 0.5.

Question: With C11U C55U G68C as the variant, how does the yeast fitness read?
Answer: The yeast fitness was 0.537.

Question: With C34U A43U A45U as the variant, how does the yeast fitness read?
Answer: Its yeast fitness is 0.534.

Question: For G38C A70U, which yeast fitness is on record?
Answer: Its yeast fitness is 0.628.

Question: For U2C U16G G51A, which yeast fitness is on record?
Answer: Its yeast fitness is 0.588.

Question: For G9A C22U C60G A65C, which yeast fitness is on record?
Answer: The yeast fitness was 0.648.

Question: With G9A G23U A42C as the variant, how does the yeast fitness read?
Answer: Its yeast fitness is ≤ 0.5.

Question: With C30G A65C as the variant, how does the yeast fitness read?
Answer: The yeast fitness was 0.68.

Question: With U16A C29U A45G C46U A69U as the variant, how does the yeast fitness read?
Answer: The yeast fitness was ≤ 0.5.

Question: With U8A G18A C30G U32A U35G G67A as the variant, how does the yeast fitness read?
Answer: Its yeast fitness is ≤ 0.5.

Question: Which yeast fitness does the source give for U13A A37U G67C here?
Answer: The yeast fitness was 0.645.

Question: Which yeast fitness does the source give for C34A U59C here?
Answer: Its yeast fitness is 0.728.

Question: With G25A C30U C62U as the variant, how does the yeast fitness read?
Answer: Its yeast fitness is 0.583.

Question: For U2G C4U G6C C49G, which yeast fitness is on record?
Answer: The yeast fitness was ≤ 0.5.

Question: For U13G C29U C31U U35A A57C, which yeast fitness is on record?
Answer: The yeast fitness was ≤ 0.5.

Question: With G12A A43U C62U as the variant, how does the yeast fitness read?
Answer: Its yeast fitness is 0.807.

Question: With U7G C27G U32C U35C A36G U53A G56A as the variant, how does the yeast fitness read?
Answer: The yeast fitness was ≤ 0.5.

Question: For C4U A14C C49G C55G, which yeast fitness is on record?
Answer: Its yeast fitness is ≤ 0.5.

Question: Which yeast fitness does the source give for C5U U32C G39A here?
Answer: The yeast fitness was 0.584.

Question: With C5G U19A as the variant, how does the yeast fitness read?
Answer: Its yeast fitness is 0.818.

Question: Which yeast fitness does the source give for A43U A57U here?
Answer: Its yeast fitness is 0.761.

Question: With C29G A43G C49G as the variant, how does the yeast fitness read?
Answer: Its yeast fitness is 0.532.

Question: For U3C C27G, which yeast fitness is on record?
Answer: Its yeast fitness is 0.714.

Question: Which yeast fitness does the source give for C4U C30U G38A G68C here?
Answer: The yeast fitness was ≤ 0.5.

Question: With C5G A20U U28G as the variant, how does the yeast fitness read?
Answer: Its yeast fitness is ≤ 0.5.

Question: Which yeast fitness does the source give for G10A G18A A36G here?
Answer: The yeast fitness was ≤ 0.5.

Question: With U3A C4A U16A C30G U53C G67U as the variant, how does the yeast fitness read?
Answer: The yeast fitness was ≤ 0.5.

Question: With G10A A57U A65U as the variant, how does the yeast fitness read?
Answer: The yeast fitness was ≤ 0.5.

Question: With G10C G41C as the variant, how does the yeast fitness read?
Answer: The yeast fitness was 0.634.

Question: Which yeast fitness does the source give for C5A U7C C62U here?
Answer: The yeast fitness was ≤ 0.5.

Question: For C11U C61U, which yeast fitness is on record?
Answer: The yeast fitness was 0.827.

Question: With U3G C5U C62A as the variant, how does the yeast fitness read?
Answer: Its yeast fitness is ≤ 0.5.

Question: For U7G G25C G67A, which yeast fitness is on record?
Answer: Its yeast fitness is 0.682.

Question: For C24A C49A G56C G68C, which yeast fitness is on record?
Answer: Its yeast fitness is ≤ 0.5.

Question: With U2C C27G A43U A45U A69U as the variant, how does the yeast fitness read?
Answer: The yeast fitness was ≤ 0.5.

Question: Which yeast fitness does the source give for U26G G56A G68U A69U here?
Answer: The yeast fitness was ≤ 0.5.

Question: Which yeast fitness does the source give for C31A C61G here?
Answer: Its yeast fitness is 0.812.

Question: With U8A C27U A40G C49U C55G as the variant, how does the yeast fitness read?
Answer: The yeast fitness was 0.554.

Question: Which yeast fitness does the source give for C11G A40G here?
Answer: The yeast fitness was 0.567.

Question: For C30U C31U C60G, which yeast fitness is on record?
Answer: Its yeast fitness is ≤ 0.5.

Question: Which yeast fitness does the source give for U3C U26G here?
Answer: Its yeast fitness is 0.868.

Question: Which yeast fitness does the source give for C22G C31A A43G A70U here?
Answer: Its yeast fitness is ≤ 0.5.

Question: With U2G A36U G58A as the variant, how does the yeast fitness read?
Answer: The yeast fitness was ≤ 0.5.

Question: With C4U G52C G67C as the variant, how does the yeast fitness read?
Answer: Its yeast fitness is ≤ 0.5.

Question: With U13A U47A C60A as the variant, how does the yeast fitness read?
Answer: Its yeast fitness is 0.58.

Question: Which yeast fitness does the source give for U2G A15U U35G U53G here?
Answer: The yeast fitness was ≤ 0.5.

Question: With C5A U8C A21G A45C G56C C66U as the variant, how does the yeast fitness read?
Answer: The yeast fitness was ≤ 0.5.

Question: Which yeast fitness does the source give for C11A A43G U47C A65C here?
Answer: Its yeast fitness is ≤ 0.5.

Question: For U28C C30U U59C, which yeast fitness is on record?
Answer: Its yeast fitness is ≤ 0.5.

Question: With A21C C33U C55U A57C C61A as the variant, how does the yeast fitness read?
Answer: The yeast fitness was ≤ 0.5.

Question: Which yeast fitness does the source give for C22U A45G G56C here?
Answer: Its yeast fitness is 0.602.

Question: With A37U C61A as the variant, how does the yeast fitness read?
Answer: The yeast fitness was ≤ 0.5.

Question: With C22G C27G C31G C61G as the variant, how does the yeast fitness read?
Answer: Its yeast fitness is 0.575.

Question: For A15U G23U C24G, which yeast fitness is on record?
Answer: The yeast fitness was ≤ 0.5.
